Reference: ChEMBL document CHEMBL5046320, “A Stepwise Targeting Curcumin Derivative, Ser@TPP@CUR, for Acute Kidney Injury” (ACS Med Chem Lett, 2022)
Calls of active or inactive are those of the source. No cut-off for these calls is given here.

Tests used:
Kidney [1] = test: Anti-inflammatory activity against LPS-induced acute kidney injured Balb/c mouse model assessed as reduction in kidney TNF alpha level at 4 mg/kg,iv by ELISA; type: functional, organism-based
Procedure, shortened: (§1)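 TNF-α and IL-6 measured by ELISA in renal tissue of LPS-induced AKI mice after CUR-based treatment (CUR, 4 mg/kg); n = 6.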

Kidney [2] = test: Antioxidant activity against LPS-induced acute kidney injured Balb/c mouse model assessed as increase in kidney superoxide dismutase level at 4 mg/kg,iv; type: functional, organism-based
Procedure, shortened: (§2)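 SOD, GSH and MDA levels determined in renal tissue of LPS-induced AKI mice after treatment at CUR 4 mg/kg; n = 6.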

[3] = Drug uptake in LPS stimulated human HK-2 cells pretreated with LPS for 12 hrs followed by compound addition incubated for 2 to 6 hrs by flow cytometry method; type: ADME, cell-based; settings: time 2-6 hrs
Procedure, shortened: (§3)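 HK-2 cells with or without LPS treatment incubated with compound for 2.0 and 6.0 h; uptake imaged by fluorescence microscopy; flow cytometry at 2.0 h.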

HK-2 [4] = test: Antioxidant activity in human HK-2 cells assessed as reduction in LPS induced mitochondrial reactive oxygen species generation at 7.16 ug/ml pretreated with LPS for 24 hr followed by compound addition incubated for 2 hr by MitoSOX staining based inverted fluorescent microscopic analysis; type: functional, cell-based; settings: dose 7.16 µg/ml
Procedure, shortened: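 LPS-treated HK-2 cells exposed to test agent (7.16 μg/mL); mitochondrial superoxide visualised with MitoSOX Red indicator by fluorescence imaging.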

HK-2 [5] = test: Induction of apoptosis in LPS-induced HK-2 cells assessed as increase in mitochondrial cytochrome C protein expression pretreated with LPS followed by compound addition incubated for 24 hrs by immunoblotting analysis; type: functional, cell-based; settings: Homo sapiens
Procedure, shortened: (§4)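 LPS-treated HK-2 cells; cytochrome c in mitochondrial and cytosolic fractions, cleaved caspase-9 and cleaved caspase-3 detected by immunoblot, normalised to β-actin; mean ± SD, n = 3.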

[6] = Drug distribution in kidney of acute kidney injured Balb/c mouse model assessed as increase in CUR level at 4 mg/kg, iv after 2 hrs of administration by IVIS Lumina III analysis; type: ADME, organism-based; settings: in vivo
Procedure, shortened: (§5)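 Normal or AKI mice given intravenous dose (CUR, 4 mg/kg); heart, lung, liver, spleen and kidney imaged ex vivo 2 h later on IVIS Lumina III; tissue distribution as mean ± SD, n = 6.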

[7] = Drug uptake in LPS stimulated human HK-2 cells pretreated with LPS for 12 hrs followed by compound addition incubated for 2 to 6 hrs by inversed fluorescence microscope analysis; type: ADME, cell-based; settings: time 2-6 hrs; procedure, shortened: as §3
HK-2 [8] = test: Induction of apoptosis in LPS-induced HK-2 cells assessed as inhibition of cleaved caspase-9 protein expression pretreated with LPS followed by compound addition incubated for 24 hrs by immunoblotting analysis; type: functional, cell-based; settings: Homo sapiens; procedure, shortened: as §4
[9] = Drug distribution in kidney of Balb/c mouse model assessed as increase in CUR level at 4 mg/kg, iv after 2 hrs of administration by IVIS Lumina III analysis; type: ADME, organism-based; settings: in vivo; procedure, shortened: as §5
HK-2 [10] = test: Induction of apoptosis in LPS-induced HK-2 cells assessed as inhibition of cleaved caspase-3 protein expression pretreated with LPS followed by compound addition incubated for 24 hrs by immunoblotting analysis; type: functional, cell-based; settings: Homo sapiens; procedure, shortened: as §4
[11] = Drug uptake in LPS induced inflammation in human HK-2 cells assessed as decrease internalization in presence of Ser pretreated with LPS for 6 hr followed by compound addition incubated for 2 hr by flow cytometry; settings: hk-2, 2 h
Kidney [12] = test: Antioxidant activity against LPS-induced acute kidney injured Balb/c mouse model assessed as reduction of increased MDA level at 4 mg/kg,iv; type: functional, organism-based; procedure, shortened: as §2
[13] = Drug uptake in human HK-2 cells incubated for 2 to 6 hrs by inversed fluorescence microscope analysis; type: ADME, cell-based; settings: time 2-6 hrs; procedure, shortened: as §3
Mus musculus [14] = test: Nephroprotective activity against LPS-induced acute kidney injured Balb/c mouse model assessed as reduction in serum creatinine level at 4 mg/kg,iv by automatic biochemical analysis; type: functional, organism-based
Procedure, shortened: (§6)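 Scr and BUN measured on automatic biochemical analyzer 24 h after administration (CUR, 4 mg/kg) to LPS-induced AKI mice; n = 6.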

[15] = Drug distribution in kidney of acute kidney injured Balb/c mouse model assessed as KIM1 receptor mediated endocytosis at 4 mg/kg, iv by fluorescence imaging based assay; type: ADME, organism-based; settings: in vivo
Procedure, shortened: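 Renal tissue of AKI mice examined by fluorescence imaging for colocalization of compound (green) with immunostained KIM-1 receptor (red); free CUR as control.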

Mus musculus [16] = test: Nephroprotective activity against LPS-induced acute kidney injured Balb/c mouse model assessed as reduction in blood urea nitrogen level at 4 mg/kg,iv by automatic biochemical analysis; type: functional, organism-based; procedure, shortened: as §6
HK-2 [17] = test: Antioxidant activity in human HK-2 cells assessed as reduction in LPS induced intracellular nitrotyrosine expression level pretreated with LPS for 24 hr followed by compound addition incubated for 2 hr by fluorescence imaging based assay; type: functional, cell-based
Kidney [18] = test: Nephroprotective activity against acute kidney injured Balb/c mouse kidney assessed as decrease in vacuolar degeneration at 4 mg/kg,iv by H and E staining based assay; type: functional, organism-based
Procedure, shortened: (§7)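 Renal tissue of AKI mice stained with H&E and examined by optical microscopy for tubular epithelial swelling, vacuolar degeneration and brush border loss; treatment at CUR 4 mg/kg.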

Kidney [19] = test: Nephroprotective activity against acute kidney injured Balb/c mouse kidney assessed as decrease in disappeared and expanded tubular border brush at 4 mg/kg,iv by H and E staining based assay; type: functional, organism-based; procedure, shortened: as §7
Kidney [20] = test: Anti-inflammatory activity against LPS-induced acute kidney injured Balb/c mouse model assessed as reduction in kidney IL-6 level at 4 mg/kg,iv by ELISA; type: functional, organism-based; procedure, shortened: as §1
Kidney [21] = test: Antioxidant activity against LPS-induced acute kidney injured Balb/c mouse model assessed as increase in kidney GSH level at 4 mg/kg,iv; type: functional, organism-based; procedure, shortened: as §2
[22] = Drug uptake in human HK-2 cells assessed as increase in fluorescence intensity pretreated with LPS for 12 hrs followed by compound addition incubated for 6 hrs by mitotracker red based inverted microscopic analysis; type: ADME, cell-based; settings: hk-2, 6 h
Procedure, shortened: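 HK-2 cells co-stained with MitoTracker Red; mitochondrial colocalization of compound imaged by fluorescence microscopy; free CUR as control.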

HK-2 [23] = test: Induction of apoptosis in LPS-induced human HK-2 cells assessed as inhibition of cytochrome c protein expression pretreated with LPS followed by compound addition incubated for 24 hrs by immunoblotting analysis; type: functional, cell-based; procedure, shortened: as §4
HK-2 [24] = test: Nephroprotective activity against LPS induced human HK-2 cells assessed as increase in cell viability at 3 ug/ml incubated for 24 hrs by MTT assay relative to control; type: functional; settings: dose 3 µg/ml
Procedure, shortened: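 HK-2 cells exposed to 15 μg/mL LPS for 24 h; viability assessed by MTT assay; n = 6.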

Mus musculus [25] = test: Antioxidant activity against LPS-induced acute kidney injured Balb/c mouse mitochondrial fraction of kidney assessed as reduction of H2O2 generation at 4 mg/kg,iv by Amplex Red dye Hydrogen Peroxide assay; type: functional, organism-based; settings: Mitochondria
Procedure, shortened: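 Mitochondria isolated intact from renal tissue of LPS-induced AKI mice; H₂O₂ production measured with Amplex Red H₂O₂/peroxidase detection kit after treatment at CUR 4 mg/kg; n = 6.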

Kidney [26] = test: Antioxidant activity against acute kidney injured Balb/c mouse kidney assessed as reduction of nitrotyrosine expression at 4 mg/kg,iv by immunohistochemistry analysis; type: functional, organism-based
Procedure, shortened: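 Renal sections from AKI mice stained by immunohistochemistry for nitrotyrosine after treatment at CUR 4 mg/kg; scale bar 50 μm.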

Kidney [27] = test: Nephroprotective activity against acute kidney injured Balb/c mouse kidney assessed as decrease in swollen tubular epithelial cells at 4 mg/kg,iv by H and E staining based assay; type: functional, organism-based; procedure, shortened: as §7

Drug uptake [3]: Active
Drug uptake [7]: Active
Drug uptake [9]: Not Active
Drug uptake [11]: Active
Drug uptake [13]: Not Active
Drug uptake [22]: Active
Structure (SMILES): COc1cc(/C=C/C(=O)CC(=O)/C=C/c2ccc(OC(=O)C(N)CO)c(OC)c2)ccc1OC(=O)CCCC[P+](c1ccccc1)(c1ccccc1)c1ccccc1.[Br-] (configuration not stated)
Activity (Kidney [1]): Active
Activity (Kidney [2]): Active
Activity (HK-2 [4]): Active
Activity (HK-2 [5]): Active
Drug uptake [6]: Active
Activity (HK-2 [8]): Active
Activity (HK-2 [10]): Active
Activity (Kidney [12]): Active
Activity (Mus musculus [14]): Active
Drug uptake [15]: Active
Activity (Mus musculus [16]): Active
Activity (HK-2 [17]): Active
Activity (Kidney [18]): Active
Activity (Kidney [19]): Active
Activity (Kidney [20]): Active
Activity (Kidney [21]): Active
Activity (HK-2 [23]): Active
Activity (HK-2 [24]): 40%
Activity (Mus musculus [25]): Active
Activity (Kidney [26]): Active
Activity (Kidney [27]): Active
